≈ marks a conversion by molar mass, not a printed value. Entries after “also recorded” stand apart in the source; their conditions may differ. Like-named read-outs stand apart in the source and are kept apart here. Bounds are passed on as bounds.

Here are results for 8 compounds from PMC11364305 (Annals of African Medicine, 2024).

In series [1] the test system is C. neoformans (clinical isolate CN). Put plainly: Disc diffusion assay, clinical isolate CN. Type of series: cell-based, Cryptococcus neoformans. Particulars: 37°C, 48 h, mean±SD; for Diameter of zone of inhibition: 10 μL of essential oil or active compound per disc. Put shortly: (§1)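 Per CLSI M44-A2, modified. Strains were kept on SDA slants at 4°C and subcultured in SDB before use. 100 µl of cell suspension (1.5 × 10^8 cfu/ml) was spread on SDA. Plates got antifungal drug discs (10–20 µg/disc) or 8 mm paper discs soaked with 10 µl of oil or test compound, then incubated at 37°C for 48 h. Inhibition-zone diameter (mm) was recorded in triplicate as mean ± SD.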
A general note: Agar diffusion results depend on both activity and mobility in agar.

Series [2] relates to C. neoformans MTCC4424. The series can be described thus: Disc diffusion assay, MTCC4424. In kind it is cell-based, Cryptococcus neoformans. The following applies: 37°C, 48 h, mean±SD; for Diameter of zone of inhibition: 10 μL of essential oil or active compound per disc. Put shortly: as §1
In series [3] the test system is C. neoformans (clinical isolate CN). Put plainly: Broth microdilution MIC/MFC, clinical isolate CN. In kind it is cell-based. The following applies: Cryptococcus neoformans. In general terms: Broth dilution looks for growth in wells or tubes with falling amounts of substance.
The subject of series [4] is C. neoformans MTCC4424. Put plainly: Broth microdilution MIC/MFC, MTCC4424. Type of series: cell-based. Particulars: Cryptococcus neoformans; for MFC: MTCC4424.
A short description of the next series: Cytotoxicity. In kind it is cell-based. Particulars: red blood cell suspension (4% RBC from defibrinated blood), pH 7.
The test system of series [5] is Cryptococcus neoformans test strains (CN and CN MTCC4424). The series can be described thus: Broth microdilution, text statements for both test strains. In kind it is cell-based.
The test system of series [6] is CN and CN MTCC4424 strains. The series can be described thus: Checkerboard test, text statements for both test strains. In kind it is cell-based, Cryptococcus neoformans. The following applies: for Interaction with fluconazole: checkerboard, CN and CN MTCC4424.
The test system of series [7] is Cryptococcus neoformans test strains (CN and CN MTCC4424). Put plainly: Disc diffusion, text statements for both test strains. In kind it is cell-based. Particulars: oils/compounds, against the test strains. The method in brief:
as §1

Another series has as its system C. neoformans CN. The series can be described thus: Checkerboard microtiter test with fluconazole, CN. Type of series: cell-based, Cryptococcus neoformans. The following applies: for MIC: Cryptococcus neoformans, 48 h, read-out: MIC of agent alone; for Lowering of own MIC: in combination with fluconazole, against CN.
Series [8] deals with C. neoformans MTCC4424. Put plainly: Checkerboard microtiter test with fluconazole, MTCC4424. Type of series: cell-based, Cryptococcus neoformans. Particulars: for MIC: Cryptococcus neoformans, MTCC4424, 48 h, read-out: MIC of agent alone.
In another series the test system is red blood cell (RBC). Put plainly: Cytotoxicity. Particulars: 0.1% (v/v) Triton X-100. Type of series: cell-based.
Setting [9] is: Cryptococcus neoformans, MTCC4424, read-out: MIC, oils/compounds, against the test strains.
Setting [10] is: oils/compounds, against the test strains.
Where [11] appears, read: CD-FLC combination (cinnamaldehyde + fluconazole).
[12] abbreviates: EL-FLC combination (eugenol + fluconazole).

By zone of inhibition is commonly meant the extent of the growth-free halo in a diffusion test. Take `CC(C)=CCCC(C)=CC=O` (mixture of isomers) [CT, Citral]: in [1], the “Diameter of zone of inhibition” value was determined as 25.33±2.05 mm. Moreover, the “Diameter of zone of inhibition” value in the series on C. neoformans MTCC4424 [2] came out at 22.66±1.24 mm. In series [3] (24 h), this compound gave an MIC of 800 µg/mL. This compound showed an MIC against C. neoformans MTCC4424 [4] (MTCC4424, 24 h) of 1600 µg/mL. In “Cytotoxicity”, this compound came in with a hemolysis at 2 h, 25 μg/mL of 1.78 ± 0.16%; a hemolysis at 2 h, 50 μg/mL of 2.86 ± 0.15%; a hemolysis at 2 h, 100 μg/mL of 3.8 ± 0.18%; a hemolysis at 2 h, 200 μg/mL of 4.29 ± 0.12%. In “Cytotoxicity”, the hemolysis at 2 h, 400 μg/mL is 4.51 ± 0.13%; the hemolysis at 2 h, 800 μg/mL worked out at 5.98 ± 0.21%; the hemolysis at 2 h, 1600 μg/mL came out at 6.96 ± 0.1%; the hemolysis at 2 h, 3200 μg/mL was determined as 17.6 ± 1.04%. The MIC in series [5] (setting [9]) lay within 400 to 1600 µg/mL. Besides, the “MIC” value in series [5] (setting [10]) was in the range of 400 to 1600 µg/mL. In [6], the “Reduction of MICs in combination with fluconazole” value (from here on “Reduction of MICs in combination”) is listed as “up to 8 fold” and the “Interaction with fluconazole” value was “less synergistic; also recorded: synergy”. Further, the “zone of inhibition” value in [7] was more than 15 mm.

`O=C/C=C/c1ccccc1` [CD, Cinnamaldehyde]: the “Diameter of zone of inhibition” value in series [1] is 48.33±3.39 mm. The “Diameter of zone of inhibition” value in the series on C. neoformans MTCC4424 [2] was 45.66±2.49 mm. Besides, the MIC in [3] (24 h) was determined as 100 µg/mL (≈ 757 µM). Also, in the series with C. neoformans MTCC4424 [4] (MTCC4424, 24 h), the MIC was 100 µg/mL (≈ 757 µM). Moreover, in the series “Cytotoxicity”, the hemolysis at 2 h, 25 μg/mL turned out to be 1.84 ± 0.19%; the hemolysis at 2 h, 50 μg/mL is 2.87 ± 0.07%; the hemolysis at 2 h, 100 μg/mL came to 3.39 ± 0.12%; the hemolysis at 2 h, 200 μg/mL stood at 3.96 ± 0.05%. In the series “Cytotoxicity”, this compound showed a hemolysis at 2 h, 400 μg/mL of 4.4 ± 0.17%; a hemolysis at 2 h, 800 μg/mL of 5.06 ± 0.2%; a hemolysis at 2 h, 1600 μg/mL of 6.22 ± 0.19%; a hemolysis at 2 h, 3200 μg/mL of 18.1 ± 0.4%. The “MIC of agent in combination” value in the series on C. neoformans CN (setting [11]) came out at 12.50 µg/mL. Also, in the series with C. neoformans CN, the MIC was 100 µg/mL and the “Lowering of own MIC” value stood at 8 folds. The “MIC of agent in combination” value in the series with C. neoformans MTCC4424 [8] (setting [11]) came to 12.50 µg/mL. The MIC with C. neoformans MTCC4424 [8] amounted to 100 µg/mL. Besides, the MIC in series [5] (setting [9]) worked out at 100 µg/mL (≈ 757 µM). Further, in [5] (setting [10]), the “MIC” value lay within 100 to 200 µg/mL. Moreover, in [6], the “Reduction of MICs in combination” value is on record as “up to 32 fold” and the “Interaction with fluconazole” value is recorded as “synergistic interaction”. Further, in series [7], the “zone of inhibition” value is more than 15 mm.

Turning to `C=CCc1ccc(O)c(OC)c1` [EL, Eugenol], the “Diameter of zone of inhibition” value in series [1] worked out at 22.66±1.24 mm. Besides, the “Diameter of zone of inhibition” value in the series on C. neoformans MTCC4424 [2] is given as 40.33±1.69 mm. This compound displayed an MIC in [3] (24 h) of 200 µg/mL (≈ 1220 µM). Further, the MIC in the series on C. neoformans MTCC4424 [4] (MTCC4424, 24 h) amounted to 200 µg/mL (≈ 1220 µM). Further, in the series “Cytotoxicity”, the hemolysis at 2 h, 25 μg/mL is 1.65 ± 0.14%; the hemolysis at 2 h, 50 μg/mL stood at 1.98 ± 0.09%; the hemolysis at 2 h, 100 μg/mL stood at 3.02 ± 0.08%; the hemolysis at 2 h, 200 μg/mL was 3.72 ± 0.16%. In the series “Cytotoxicity”, this compound yielded a hemolysis at 2 h, 400 μg/mL of 4.26 ± 0.16%; a hemolysis at 2 h, 800 μg/mL of 4.78 ± 0.25%; a hemolysis at 2 h, 1600 μg/mL of 5.6 ± 0.63%; a hemolysis at 2 h, 3200 μg/mL of 19 ± 0.3%. Further, in the series on C. neoformans CN, the MIC turned out to be 200 µg/mL and the “Lowering of own MIC” value worked out at 8 folds. Besides, the “MIC of agent in combination” value with C. neoformans CN (setting [12]) amounted to 12.50 µg/mL. Moreover, the FICI in the series with C. neoformans CN (combination with fluconazole) amounted to 0.187. Further, the MIC with C. neoformans MTCC4424 [8] was 200 µg/mL. The “MIC of agent in combination” value in the series with C. neoformans MTCC4424 [8] (setting [12]) was determined as 12.50 µg/mL. For the same compound, the MIC in series [5] (setting [9]) came to 200 µg/mL (≈ 1220 µM). Also, the “MIC” value in [5] (setting [10]) is 100 to 200 µg/mL. In series [6], the “Reduction of MICs in combination” value is on record as “up to 32 fold” and the “Interaction with fluconazole” value is reported as “synergistic interaction”. In addition, in series [7], the “zone of inhibition” value is listed as more than 15 mm.

For `OC(Cn1cncn1)(Cn1cncn1)c1ccc(F)cc1F` [FLC, Fluconazole, reference compound], in the series with C. neoformans MTCC4424 [2] (antifungal drugs 10 μg/disc), the “Diameter of the zone of inhibition” value stood at 14.33±1.24 mm. Further, the MFC came to 256 µg/mL (≈ 836 µM) in series [3] and 32 µg/mL (≈ 104 µM) in the series with C. neoformans MTCC4424 [4]. Besides, the MIC was found to be 128 µg/mL (≈ 418 µM) in [3] (48 h); 8 µg/mL (≈ 26.1 µM) in the series on C. neoformans MTCC4424 [4] (MTCC4424, 48 h); 128 µg/mL in the series on C. neoformans CN; 8 µg/mL in the series on C. neoformans MTCC4424 [8]. For the same compound, the “MIC of agent in combination” value in the series on C. neoformans CN (setting [11]) amounted to 8 µg/mL; with C. neoformans CN (setting [12]), 8 µg/mL; in the series on C. neoformans MTCC4424 [8] (setting [11]), 1 µg/mL; with C. neoformans MTCC4424 [8] (setting [12]), 1 µg/mL. Moreover, the “Reduction of MICs in combination” value in [6] was “up to 32 fold”.

With `CC(C)=CCC/C(C)=C/CO` [GR, Geraniol], the “Diameter of zone of inhibition” value in series [1] is 19.33±1.24 mm. Moreover, the “Diameter of zone of inhibition” value with C. neoformans MTCC4424 [2] stood at 19.33±1.24 mm. For the same compound, the MIC in [3] (24 h) was determined as 400 µg/mL (≈ 2590 µM). The same compound had an MIC against C. neoformans MTCC4424 [4] (MTCC4424, 24 h) of 800 µg/mL (≈ 5190 µM). Further, in the series “Cytotoxicity”, the hemolysis at 2 h, 25 μg/mL amounted to 1.33 ± 0.17%; the hemolysis at 2 h, 50 μg/mL worked out at 2.16 ± 0.25%; the hemolysis at 2 h, 100 μg/mL was determined as 2.31 ± 0.26%; the hemolysis at 2 h, 200 μg/mL was 2.87 ± 0.23%. In addition, in the series “Cytotoxicity”, the hemolysis at 2 h, 400 μg/mL worked out at 3.36 ± 0.18%; the hemolysis at 2 h, 800 μg/mL stood at 3.85 ± 0.11%; the hemolysis at 2 h, 1600 μg/mL was found to be 4.74 ± 0.34%; the hemolysis at 2 h, 3200 μg/mL turned out to be 14.3 ± 0.23%. Besides, in series [5] (setting [9]), the MIC is 400 to 1600 µg/mL (≈ 2590 to 10400 µM). For the same compound, the “MIC” value in [5] (setting [10]) was 400 to 1600 µg/mL. In addition, in [6], the “Reduction of MICs in combination” value is “up to 8 fold” and the “Interaction with fluconazole” value is given as “synergy”. The “zone of inhibition” value in [7] was more than 15 mm.

Turning to `CCC(C)n1ncn(-c2ccc(N3CCN(c4ccc(OCC5COC(Cn6cncn6)(c6ccc(Cl)cc6Cl)O5)cc4)CC3)cc2)c1=O` (stereo not drawn) [ITC, Itraconazole], the MFC in series [3] was 128 µg/mL (≈ 181 µM); against C. neoformans MTCC4424 [4] it was 256 µg/mL (≈ 363 µM). Also, the MIC in series [3] (48 h) was found to be 64 µg/mL (≈ 90.7 µM); with C. neoformans MTCC4424 [4] (MTCC4424, 48 h), 128 µg/mL (≈ 181 µM). Moreover, in series [5] (antifungal drugs, both test strains), the “MIC range (resistance to azoles)” value lay within 64 to 256 µg/mL.

As to `CC(=O)N1CCN(c2ccc(OCC3COC(Cn4ccnc4)(c4ccc(Cl)cc4Cl)O3)cc2)CC1` (stereo not drawn) [KTC, Ketoconazole], the “Diameter of the zone of inhibition” value in [1] (antifungal drugs 10 μg/disc) is listed as 19.33±1.24 mm. Moreover, the results for the MFC (in series [3]; against C. neoformans MTCC4424 [4]) were 0.5 µg/mL (≈ 0.941 µM) and 128 µg/mL (≈ 241 µM), respectively. Besides, the MIC in series [3] (48 h) came out at 0.25 µg/mL (≈ 0.47 µM); in the series on C. neoformans MTCC4424 [4] (MTCC4424, 48 h), 64 µg/mL (≈ 120 µM).

For Triton X-100 [reference compound], the “hemolysis (positive control)” value with red blood cell (RBC) amounted to 100%.
